# Source: ChEMBL document CHEMBL1629575, “Clinical outcomes, safety, and pharmacokinetics of OPT-80 in a phase 2 trial with patients with Clostridium difficile infection” (Antimicrob Agents Chemother, 2009)
# Key:
# Plasma [1] = experiment: Drug level in clostridium difficile infected patient plasma assessed as OP-1118 metabolite level at 100 […], po every 12 hrs for 10 days by RP-HPLC/MS; assay type: ADME, organism-based; set-up: route oral; conditions: human, in vivo
# Outline: (§1)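 Plasma was sampled 0.5 h before and 2 h after dosing on the first and last days of the 10-day oral regimen. Samples were methanol-acetic acid precipitated with OP-1393 internal standard, C18 solid-phase extracted, and analysed by RP-HPLC (40°C column) with tandem quadrupole MS. Assay range was 5 to 1,000 ng/ml for parent and OP-1118.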
# Plasma [2] = experiment: Drug level in clostridium difficile infected patient plasma assessed as OP-1118 metabolite level at 200 […], po every 12 hrs for 10 days by RP-HPLC/MS; assay type: ADME, organism-based; set-up: route oral; conditions: human, in vivo; outline: as §1
# Plasma [3] = experiment: Drug level in clostridium difficile infected patient plasma assessed as OP-1118 metabolite level at 400 […], po every 12 hrs for 10 days by RP-HPLC/MS; assay type: ADME, organism-based; set-up: route oral; conditions: human, in vivo; outline: as §1
# [4] = Drug level in clostridium difficile infected patient feces assessed as OP-1118 metabolite level at 100 […], po every 12 hrs for 10 days by RP-HPLC/MS; assay type: ADME, organism-based; set-up: route oral; conditions: human, in vivo
# Outline: (§2)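 The complete 24-h stool output was collected on day 10 (or the final dosing day if treatment stopped early) and frozen at −80°C. Stool was homogenized in acetonitrile-acetic acid, diluted with acetonitrile, spiked with OP-1393 internal standard, and analysed by RP-HPLC-MS/MS. The assay standard range for parent was 10 to 2,000 ng/ml. Results are reported as mean ± SD in μg/g.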
# [5] = Drug level in clostridium difficile infected patient feces assessed as OP-1118 metabolite level at 200 […], po every 12 hrs for 10 days by RP-HPLC/MS; assay type: ADME, organism-based; set-up: route oral; conditions: human, in vivo; outline: as §2
# [6] = Drug level in clostridium difficile infected patient feces assessed as OP-1118 metabolite level at 400 […], po every 12 hrs for 10 days by RP-HPLC/MS; assay type: ADME, organism-based; set-up: route oral; conditions: human, in vivo; outline: as §2
# Clostridioides difficile [7] = experiment: Antimicrobial activity against Clostridium difficile infected in patient assessed as resolution of diarrhea on day 10 at 100 […], po every 12 hrs for 10 days; assay type: functional
# Outline: (§3)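 Open-label randomized phase 2 trial in mild to moderate CDI patients, oral dosing over a 10-day regimen. Resolution of diarrhea was defined as the first day with one or two non-watery, non-loose stools in 24 h, sustained through treatment up to study day 10. Time to resolution was counted from the first dose.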
# Clostridioides difficile [8] = experiment: Antimicrobial activity against Clostridium difficile infected in patient assessed as resolving of diarrhea after 10 days at 100 […], po every 12 hrs for 10 days; assay type: functional; outline: as §3
# Clostridioides difficile [9] = experiment: Antimicrobial activity against Clostridium difficile infected in patient assessed as clinical failure at 100 […], po every 12 hrs for 10 days; assay type: functional
# Outline: (§4)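 Phase 2 open-label randomized dose-ranging trial; adults with mild to moderate CDI (primary episode or first relapse, positive toxin by EIA or cytotoxicity assay), oral dosing for 10 days. Clinical failure was defined as the need for additional therapy during the treatment period. Failures underwent C. difficile culture and toxin testing.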
# Clostridioides difficile [10] = experiment: Antimicrobial activity against Clostridium difficile infected in patient assessed as recurrence of diarrhea within 6 weeks after treatment at 100 […], po every 12 hrs for 10 days; assay type: functional
# Clostridioides difficile [11] = experiment: Antimicrobial activity against Clostridium difficile infected in patient assessed as resolution of diarrhea on day 10 at 200 […], po every 12 hrs for 10 days; assay type: functional; outline: as §3
# Clostridioides difficile [12] = experiment: Antimicrobial activity against Clostridium difficile infected in patient assessed as resolving of diarrhea after 10 days at 200 […], po every 12 hrs for 10 days; assay type: functional; outline: as §3
# Clostridioides difficile [13] = experiment: Antimicrobial activity against Clostridium difficile infected in patient assessed as clinical failure at 200 […], po every 12 hrs for 10 days; assay type: functional; outline: as §4
# Clostridioides difficile [14] = experiment: Antimicrobial activity against Clostridium difficile infected in patient assessed as recurrence of diarrhea within 6 weeks after treatment at 200 mg/kg, po every 12 hrs for 10 days; assay type: functional
# Clostridioides difficile [15] = experiment: Antimicrobial activity against Clostridium difficile infected in patient assessed as resolution of diarrhea on day 10 at 400 […], po every 12 hrs for 10 days; assay type: functional; outline: as §3
# Clostridioides difficile [16] = experiment: Antimicrobial activity against Clostridium difficile infected in patient assessed as resolving of diarrhea after 10 days at 400 […], po every 12 hrs for 10 days; assay type: functional; outline: as §3
# Clostridioides difficile [17] = experiment: Antimicrobial activity against Clostridium difficile infected in patient assessed as clinical failure at 400 […], po every 12 hrs for 10 days; assay type: functional; outline: as §4
# Clostridioides difficile [18] = experiment: Antimicrobial activity against Clostridium difficile infected in patient assessed as recurrence of diarrhea within 6 weeks after treatment at 400 mg/kg, po every 12 hrs for 10 days; assay type: functional
# Clostridioides difficile [19] = experiment: Antimicrobial activity against Clostridium difficile infected in patient assessed as complete relief of clostridium difficile associated diarrhea symptom in patient at 100 […], po every 12 hrs for 10 days; assay type: functional
# Clostridioides difficile [20] = experiment: Antimicrobial activity against Clostridium difficile infected in patient assessed as incomplete relief of clostridium difficile associated diarrhea symptom in patient at 100 […], po every 12 hrs for 10 days; assay type: functional
# Clostridioides difficile [21] = experiment: Antimicrobial activity against Clostridium difficile infected in patient assessed as percentage of patient require further treatment at 100 […], po every 12 hrs for 10 days; assay type: functional; outline: as §4
# Clostridioides difficile [22] = experiment: Antimicrobial activity against Clostridium difficile infected in patient assessed as percentage of patient require no further treatment at 100 […], po every 12 hrs for 10 days; assay type: functional; outline: as §4
# Clostridioides difficile [23] = experiment: Antimicrobial activity against Clostridium difficile infected in patient assessed as complete relief of clostridium difficile associated diarrhea symptom in patient at 200 […], po every 12 hrs for 10 days; assay type: functional
# Clostridioides difficile [24] = experiment: Antimicrobial activity against Clostridium difficile infected in patient assessed as incomplete relief of clostridium difficile associated diarrhea symptom in patient at 200 […], po every 12 hrs for 10 days; assay type: functional
# Clostridioides difficile [25] = experiment: Antimicrobial activity against Clostridium difficile infected in patient assessed as percentage of patient require further treatment at 200 […], po every 12 hrs for 10 days; assay type: functional; outline: as §4
# Clostridioides difficile [26] = experiment: Antimicrobial activity against Clostridium difficile infected in patient assessed as percentage of patient require no further treatment at 200 […], po every 12 hrs for 10 days; assay type: functional; outline: as §4
# Clostridioides difficile [27] = experiment: Antimicrobial activity against Clostridium difficile infected in patient assessed as complete relief of clostridium difficile associated diarrhea symptom in patient at 400 […], po every 12 hrs for 10 days; assay type: functional
# Clostridioides difficile [28] = experiment: Antimicrobial activity against Clostridium difficile infected in patient assessed as incomplete relief of clostridium difficile associated diarrhea symptom in patient at 400 […], po every 12 hrs for 10 days; assay type: functional
# Clostridioides difficile [29] = experiment: Antimicrobial activity against Clostridium difficile infected in patient assessed as percentage of patient require further treatment at 400 […], po every 12 hrs for 10 days; assay type: functional; outline: as §4
# Clostridioides difficile [30] = experiment: Antimicrobial activity against Clostridium difficile infected in patient assessed as percentage of patient require no further treatment at 400 […], po every 12 hrs for 10 days; assay type: functional; outline: as §4
# [31] = Drug level in clostridium difficile infected patient plasma at 100 […], po every 12 hrs for 10 days by RP-HPLC/MS; assay type: ADME, organism-based; set-up: route oral; conditions: human, read-out: Activity; outline: as §1
# Plasma [32] = experiment: Drug level in clostridium difficile infected patient plasma at 200 […], po every 12 hrs for 10 days by RP-HPLC/MS; assay type: ADME, organism-based; set-up: route oral; conditions: human, in vivo; outline: as §1
# [33] = Drug level in clostridium difficile infected patient plasma at 400 […], po every 12 hrs for 10 days by RP-HPLC/MS; assay type: ADME, organism-based; set-up: route oral; conditions: human, read-out: Activity; outline: as §1
# [34] = Drug level in clostridium difficile infected patient feces at 100 […], po every 12 hrs for 10 days by RP-HPLC/MS; assay type: ADME, organism-based; set-up: route oral; conditions: human, faeces, read-out: Activity; outline: as §2
# [35] = Drug level in clostridium difficile infected patient feces at 200 […], po every 12 hrs for 10 days by RP-HPLC/MS; assay type: ADME, organism-based; set-up: route oral; conditions: human, faeces, read-out: Activity; outline: as §2
# [36] = Drug level in clostridium difficile infected patient feces at 400 […], po every 12 hrs for 10 days by RP-HPLC/MS; assay type: ADME, organism-based; set-up: route oral; conditions: human, faeces, read-out: Activity; outline: as §2
# Clostridioides difficile [37] = experiment: Antimicrobial activity against Clostridium difficile; assay type: functional
structure (smiles),measurement,setting,value
CCc1c(Cl)c(O)c(Cl)c(O)c1C(=O)O[C@H]1[C@H](O)[C@H](OC)[C@H](OC/C2=C\C=C\C[C@H](O)/C(C)=C/[C@H](CC)[C@@H](O[C@@H]3OC(C)(C)[C@@H](O)[C@H](O)[C@@H]3O)/C(C)=C/C(C)=C/C[C@@H]([C@@H](C)O)OC2=O)O[C@@H]1C,Activity,Plasma [1],77.2 ng/mL
same,Activity,Plasma [2],154.3 ng/mL
same,Activity,Plasma [3],402.3 ng/mL
same,Activity,[4],393 µg/g
same,Activity,[5],430 µg/g
same,Activity,[6],760 µg/g
CCc1c(Cl)c(O)c(Cl)c(O)c1C(=O)O[C@H]1[C@H](O)[C@H](OC)[C@H](OC/C2=C\C=C\C[C@H](O)/C(C)=C/[C@H](CC)[C@@H](O[C@@H]3OC(C)(C)[C@@H](OC(=O)C(C)C)[C@H](O)[C@@H]3O)/C(C)=C/C(C)=C/C[C@@H]([C@@H](C)O)OC2=O)O[C@@H]1C [FIDAXOMICIN],Activity,Clostridioides difficile [7],71%
same,Activity,Clostridioides difficile [8],14%
same,Activity,Clostridioides difficile [9],14%
same,Activity,Clostridioides difficile [10],8.3%
same,Activity,Clostridioides difficile [11],80%
same,Activity,Clostridioides difficile [12],7%
same,Activity,Clostridioides difficile [13],13%
same,Activity,Clostridioides difficile [14],0%
same,Activity,Clostridioides difficile [15],94%
same,Activity,Clostridioides difficile [16],6%
same,Activity,Clostridioides difficile [17],0%
same,Activity,Clostridioides difficile [18],6.3%
same,Activity,Clostridioides difficile [19],37.5%
same,Activity,Clostridioides difficile [20],56.3%
same,Activity,Clostridioides difficile [21],12.5%
same,Activity,Clostridioides difficile [22],31.3%
same,Activity,Clostridioides difficile [23],50%
same,Activity,Clostridioides difficile [24],37.5%
same,Activity,Clostridioides difficile [25],12.5%
same,Activity,Clostridioides difficile [26],18.8%
same,Activity,Clostridioides difficile [27],86.7%
same,Activity,Clostridioides difficile [28],13.3%
same,Activity,Clostridioides difficile [29],0%
same,Activity,Clostridioides difficile [30],13.3%
same,concentration at 10 days,[31],12.3 ng/mL
same,Activity,Plasma [32],9.37e-05 mg/mL
same,concentration at 10 days,[33],84.9 ng/mL
same,concentration at 10 days,[34],256000 ng/g
same,concentration at 10 days,[35],442000 ng/g
same,concentration at 10 days,[36],1.43e+06 ng/g
same,MIC90,Clostridioides difficile [37],0.125 µg/mL
Cc1ncc([N+](=O)[O-])n1CCO [METRONIDAZOLE],MIC90,Clostridioides difficile [37],0.5 µg/mL
CN[C@H](CC(C)C)C(=O)N[C@H]1C(=O)N[C@@H](CC(N)=O)C(=O)N[C@H]2C(=O)N[C@H]3C(=O)N[C@H](C(=O)N[C@H](C(=O)O)c4cc(O)cc(O)c4-c4cc3ccc4O)[C@H](O)c3ccc(c(Cl)c3)Oc3cc2cc(c3O[C@@H]2O[C@H](CO)[C@@H](O)[C@H](O)[C@H]2O[C@H]2C[C@](C)(N)[C@H](O)[C@H](C)O2)Oc2ccc(cc2Cl)[C@H]1O [VANCOMYCIN],MIC90,Clostridioides difficile [37],2 µg/mL
